Test results reported in ChEMBL document CHEMBL1145864, “Synthesis and structure-activity relationship of a new series of COX-2 selective inhibitors: 1,5-diarylimidazoles” (J Med Chem, 2003).

How the values were obtained:
Rattus norvegicus [1] = experiment: In vivo anti-inflammatory activity by air pouch model at 1 mg/kg perorally in rat.; format: functional; conditions: route oral
How it was run: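 Rat air pouch: sterile air (20 mL) was injected subcutaneously, with 10 mL refills every 2 days. On day 7, 2 mL of 1% lambda-carrageenan in saline was injected into the pouch. Compound was given orally (suspension in 1% CMC/Tween-80, 10 mL/kg) 0.5 h before carrageenan. At 6 h, exudate was collected and centrifuged, and supernatant PGE2 was measured by ELISA.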

[2] = target: Prostaglandin G/H synthase 1 (Homo sapiens, UniProt P23219); format: cell-based, U-937
Sequence of Prostaglandin G/H synthase 1 (P23219 whole entry): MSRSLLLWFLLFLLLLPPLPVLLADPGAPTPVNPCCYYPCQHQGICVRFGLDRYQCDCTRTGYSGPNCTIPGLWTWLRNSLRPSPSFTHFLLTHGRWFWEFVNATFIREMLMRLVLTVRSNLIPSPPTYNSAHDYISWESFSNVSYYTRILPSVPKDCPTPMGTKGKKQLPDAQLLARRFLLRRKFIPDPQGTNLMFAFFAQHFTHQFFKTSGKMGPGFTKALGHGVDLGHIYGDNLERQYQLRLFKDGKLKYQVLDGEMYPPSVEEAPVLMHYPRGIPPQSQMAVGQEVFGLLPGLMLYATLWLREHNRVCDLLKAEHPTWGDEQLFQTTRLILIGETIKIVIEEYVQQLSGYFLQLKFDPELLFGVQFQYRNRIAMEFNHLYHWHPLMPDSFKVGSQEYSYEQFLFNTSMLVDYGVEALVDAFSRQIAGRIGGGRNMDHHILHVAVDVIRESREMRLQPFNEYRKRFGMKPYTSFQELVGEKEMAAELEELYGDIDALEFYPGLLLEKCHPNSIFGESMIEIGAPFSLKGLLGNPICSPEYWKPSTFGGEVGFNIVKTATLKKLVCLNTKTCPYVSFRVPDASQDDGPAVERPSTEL

[3] = target: T1, Prostaglandin G/H synthase 2 (Homo sapiens) (UniProt P35354); conditions: Blood; at 10 µM
T1 sequence (whole entry): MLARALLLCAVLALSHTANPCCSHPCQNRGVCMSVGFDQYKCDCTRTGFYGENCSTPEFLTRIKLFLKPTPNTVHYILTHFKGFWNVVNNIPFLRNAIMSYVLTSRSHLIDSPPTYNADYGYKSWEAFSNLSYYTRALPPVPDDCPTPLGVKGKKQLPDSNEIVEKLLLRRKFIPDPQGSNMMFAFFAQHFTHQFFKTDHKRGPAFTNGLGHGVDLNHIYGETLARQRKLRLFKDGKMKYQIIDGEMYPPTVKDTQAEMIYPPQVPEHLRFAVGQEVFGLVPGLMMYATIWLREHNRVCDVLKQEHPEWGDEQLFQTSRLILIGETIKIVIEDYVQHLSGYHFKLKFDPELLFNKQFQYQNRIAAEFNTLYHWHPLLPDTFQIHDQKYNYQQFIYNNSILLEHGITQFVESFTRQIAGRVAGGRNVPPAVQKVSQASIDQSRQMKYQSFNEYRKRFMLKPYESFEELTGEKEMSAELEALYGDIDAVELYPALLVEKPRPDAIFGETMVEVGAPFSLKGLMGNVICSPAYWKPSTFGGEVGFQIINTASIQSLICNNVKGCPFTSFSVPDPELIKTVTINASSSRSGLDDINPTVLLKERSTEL

Rattus norvegicus [4] = experiment: In vivo analgesic activity of compound was determined by inflammatory hyperalgesia model at 3 mg/kg perorally in rat; format: functional; conditions: route oral
How it was run: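 Male Sprague–Dawley rats received 1% carrageenan suspension (0.1 mL) into the right hind foot pad. Three hours later, compound (suspended in 1% Tween-80) was given by gavage. After 30 min, a heat stimulus was applied under the inflamed paw and withdrawal latency (s) recorded. The % inhibition of the stimulus-induced latency decrease was calculated relative to the untreated left paw.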

Rattus norvegicus [5] = experiment: In vivo anti-inflammatory activity determined by rat carrageenan paw edema method at 10 mg/kg perorally; format: functional; conditions: route oral
[6] = Half life of compound was determined at 1 mg/kg intravenous administration in rat; format: ADME, organism-based; parameters: dose 1 mg/kg, route intravenous; conditions: in vivo
[7] = target: T1, Prostaglandin G/H synthase 2 (Homo sapiens); conditions: Blood; at 1 µM
[8] = target: T1, Prostaglandin G/H synthase 2 (Homo sapiens); experiment: In vitro inhibition of Prostaglandin G/H synthase 2 (COX-2)in human whole blood at 1 uM was determined
Rattus norvegicus [9] = experiment: In vivo inhibition of contralateral paw swelling after oral treatment for 28 days (1 mg/kg od) was determined by adjuvabt arthritis in rat; format: functional
How it was run: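 Lewis rats (140–170 g, 7 weeks) received 0.5 mg Mycobacterium butyricum in light mineral oil intradermally into the right hind foot pad; controls received incomplete adjuvant. Groups of 10 were dosed orally at 1 mg/kg daily for 28 days, starting on the day of injection. Left hind paw volume was measured plethysmographically at the end and expressed as % inhibition versus controls.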

Rattus norvegicus [10] = experiment: Percentage of [51Cr]- secreted in feces was determined by fecal drug-induced bleeding method in rat at 100 mg/kg, bid for 4 days
Rattus norvegicus [11] = experiment: In vivo anti-inflammatory activity of compound was determined by rat carrageenan paw edema at 10 mg/kg perorally; conditions: po

IC50 [2] | inhibition [3] | half-life [6] | inhibition [7] | inhibition [8] | SMILES | inhibition in vivo at 1 mg/kg (Rattus norvegicus [1]) | inhibition in vivo at 3 mg/kg (Rattus norvegicus [4]) | inhibition in vivo at 10 mg/kg (Rattus norvegicus [5]) | Inhibition (Rattus norvegicus [9]) | Cr secretion (Rattus norvegicus [10]) | inhibition in vivo at 10 mg/kg (Rattus norvegicus [11])
> 1 µM | 79.3% | 3.8 h |  |  | COc1cc(-c2c(Cl)ncn2-c2ccc(S(N)(=O)=O)cc2)ccc1F | 58.9% | 38% | 14.3% |  |  | 
5.1 µM | 59.5% | 2.9 h |  |  | NS(=O)(=O)c1ccc(-n2cnc(Cl)c2-c2ccccc2)cc1 | 96.3% |  | 36.3% |  |  | 
> 10 µM | 96% | 17 h | 82.6% |  | CS(=O)(=O)c1ccc(-n2cnc(Cl)c2-c2ccccc2)cc1 | 83.2% |  | 29.2% |  |  | 
> 10 µM | 100% |  |  | 74% | CS(=O)(=O)c1ccc(-c2cnc(C#N)n2-c2ccc(F)cc2)cc1 | 79% |  | 28.5% |  |  | 
2.2 µM |  | 2.2 h |  |  | CCOc1ccc(-c2c(Cl)ncn2-c2ccc(S(N)(=O)=O)cc2)cc1 | 98.9% | 82.8% | 29.2% | 97% | 0.5% | 
> 10 µM | 100% |  | 9.7% |  | CCN(CC)c1ccc(-c2c(Cl)ncn2-c2ccc(S(C)(=O)=O)cc2)cc1 | 64.1% | 64.1% | 24.2% |  |  | 
> 10 µM | 100% | 3.5 h | 60.5% |  | CS(=O)(=O)c1ccc(-n2cnc(Cl)c2-c2ccc3c(c2)OCO3)cc1 |  | 69.9% | 30.6% |  |  | 
> 10 µM | 100% | 2.2 h | 79% |  | COc1ccc(-c2c(Cl)ncn2-c2ccc(S(C)(=O)=O)cc2)cc1F | 89.5% | 80% | 24.2% | 86% | 0.4% | 
 |  |  |  |  | Cc1ccc(-c2cc(C(F)(F)F)nn2-c2ccc(S(N)(=O)=O)cc2)cc1 [CELECOXIB] | 93.4% | 86.7% | 35.7% | 89% | 0.7% | 
3.1 µM | 61.4% | 17 h |  |  | NS(=O)(=O)c1ccc(-n2cnc(Cl)c2-c2ccc(F)cc2)cc1 | 93.2% |  | 38.6% |  |  | 
 |  |  |  |  | COc1ccc2c(c1)c(CC(=O)O)c(C)n2C(=O)c1ccc(Cl)cc1 [INDOMETHACIN] |  |  | 66.2% | 94% | 7.5% | 
> 10 µM | 100% | 1.7 h | 90.5% |  | Cc1ccc(-c2c(Cl)ncn2-c2ccc(S(C)(=O)=O)cc2)cc1 | 65.5% |  | 21.6% |  |  | 
> 10 µM | 92.6% |  | 97.4% |  | COc1cc(-c2c(Cl)ncn2-c2ccc(S(C)(=O)=O)cc2)ccc1F | 15.1% | 20.4% | 25% |  |  | 
> 10 µM | 92.8% |  | 56.2% |  | CS(=O)(=O)c1ccc(-c2cnc(Br)n2-c2ccc(F)cc2)cc1 | 35.5% |  | 40.4% |  |  | 
3.3 µM | 100% | 2.9 h | 100% |  | COc1ccc(-c2c(Cl)ncn2-c2ccc(S(N)(=O)=O)cc2)cc1F [CIMICOXIB] | 98.2% | 83.4% | 31% | 93% | 0.9% | 
> 10 µM | 100% |  | 75.1% |  | Cc1ccc(-c2c(Cl)ncn2-c2ccc(S(C)(=O)=O)cc2)cc1F | 18.5% |  | 22.6% |  |  | 
 | 100% |  | 84.1% |  | CS(=O)(=O)c1ccc(C2=C(c3ccccc3)C(=O)OC2)cc1 [ROFECOXIB] | 95.3% | 83.4% | 33.3% | 87% | 0.6% | 
> 10 µM | 100% | 21 h | 89% |  | CS(=O)(=O)c1ccc(-n2cnc(Cl)c2-c2ccc(F)cc2)cc1 | 98.1% |  |  |  |  | 41.2%
> 10 µM | 100% | 3.6 h | 84.1% |  | COc1ccc(-c2c(Cl)ncn2-c2ccc(S(C)(=O)=O)cc2)cc1Cl | 71.1% | 66.6% | 31.4% |  |  | 
> 10 µM | 82.4% |  | 54.5% |  | CS(=O)(=O)c1ccc(-n2cnc(Cl)c2-c2ccncc2)cc1 | 50.2% | 69.4% | 31.7% |  |  | 
1.9 µM | 98.9% | 1.2 h | 64.6% |  | CN(C)c1ccc(-c2c(Cl)ncn2-c2ccc(S(C)(=O)=O)cc2)cc1Cl | 43% | 63.8% | 33.3% |  |  | 
2.7 µM | 100% | 5.2 h | 76.1% |  | Cc1ccc(-c2c(Cl)ncn2-c2ccc(S(N)(=O)=O)cc2)cc1 | 62.3% |  | 32.6% |  |  | 
